pIC50, pKi: −log10 of the molar value. ≈ marks a conversion by molar mass, not a printed value.
Key:
Cytochrome P450 2C19 = Cytochrome P450 2C19 (Homo sapiens, UniProt P33261); assay: Inhibition of CYP2C19 in human liver microsomes using S-mephenytoin as susbtrate incubated for 30 mins prior to substrate addition for 10 mins by LC-MS/MS analysis; type: ADME
Cytochrome P450 2D6 = Cytochrome P450 2D6 (Homo sapiens, UniProt P10635); assay: Inhibition of CYP2D6 in human liver microsomes using bufuralol as susbtrate incubated for 30 mins prior to substrate addition for 10 mins by LC-MS/MS analysis; type: ADME
Cytochrome P450 2C9 = Cytochrome P450 2C9 (Homo sapiens, UniProt P11712); assay: Inhibition of CYP2C9 in human liver microsomes using tolbutamide as susbtrate incubated for 30 mins prior to substrate addition for 10 mins by LC-MS/MS analysis; type: ADME
[1] = Aqueous solubility of the compound in Dulbecco's phosphate buffered saline at pH 7.4 by DMSO solution precipitation method; type: physicochemical
In short: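 Solubility in Dulbecco's PBS at pH 7.4, measured at room temperature by precipitation from a DMSO solution.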

Cytochrome P450 2C8 = molecular target: T1, Cytochrome P450 2C8 (Homo sapiens, UniProt P10632); assay: Inhibition of CYP2C8 in human liver microsomes using rosiglitazone as susbtrate incubated for 30 mins prior to substrate addition for 10 mins by LC-MS/MS analysis; type: ADME
T1 sequence (P10632 whole entry): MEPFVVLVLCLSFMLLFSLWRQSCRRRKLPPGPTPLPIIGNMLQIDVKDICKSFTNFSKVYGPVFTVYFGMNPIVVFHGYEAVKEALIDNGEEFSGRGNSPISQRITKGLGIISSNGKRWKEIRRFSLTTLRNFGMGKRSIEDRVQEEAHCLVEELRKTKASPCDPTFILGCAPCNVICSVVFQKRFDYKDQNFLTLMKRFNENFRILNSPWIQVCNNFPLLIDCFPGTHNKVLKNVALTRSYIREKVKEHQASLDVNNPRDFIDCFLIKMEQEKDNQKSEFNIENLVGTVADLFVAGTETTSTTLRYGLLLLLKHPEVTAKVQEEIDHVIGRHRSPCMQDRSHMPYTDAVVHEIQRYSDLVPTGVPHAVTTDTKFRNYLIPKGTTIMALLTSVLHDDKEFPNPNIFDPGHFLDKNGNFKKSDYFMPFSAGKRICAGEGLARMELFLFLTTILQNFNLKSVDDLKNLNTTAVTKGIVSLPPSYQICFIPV

[2] = Activity at P-gp (unknown origin) assessed as corrected flux ratio; type: ADME; settings: human
In short: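 Reported as corrected flux ratio, i.e. the MDR1 flux ratio divided by the PK1 flux ratio.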

Cytochrome P450 1A2 = molecular target: T2, Cytochrome P450 1A2 (Homo sapiens, UniProt P05177); assay: Inhibition of CYP1A2 in human liver microsomes using phenacetin as susbtrate incubated for 30 mins prior to substrate addition for 10 mins by LC-MS/MS analysis; type: ADME
T2 sequence (P05177 whole entry): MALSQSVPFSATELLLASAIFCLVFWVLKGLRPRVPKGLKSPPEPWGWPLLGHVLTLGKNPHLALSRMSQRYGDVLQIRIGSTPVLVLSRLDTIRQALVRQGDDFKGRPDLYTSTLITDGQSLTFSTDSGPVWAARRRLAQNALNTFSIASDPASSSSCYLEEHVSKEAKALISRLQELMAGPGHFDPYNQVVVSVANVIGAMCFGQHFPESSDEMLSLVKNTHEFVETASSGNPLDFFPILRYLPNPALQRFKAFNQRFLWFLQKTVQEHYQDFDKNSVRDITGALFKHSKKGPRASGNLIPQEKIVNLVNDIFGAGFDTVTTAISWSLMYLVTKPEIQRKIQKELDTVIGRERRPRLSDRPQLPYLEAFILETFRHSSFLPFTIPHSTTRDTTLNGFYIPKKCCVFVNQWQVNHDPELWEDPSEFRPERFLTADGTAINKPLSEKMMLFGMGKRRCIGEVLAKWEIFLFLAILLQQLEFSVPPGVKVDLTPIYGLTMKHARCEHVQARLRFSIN

[3] = Aqueous solubility of the compound in Japanese Pharmacopoeia 1st fluid at pH 1.2 by DMSO solution precipitation method; type: physicochemical
In short: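 Solubility in Japanese Pharmacopoeia 1st fluid (aqueous HCl containing 34 mM NaCl), pH 1.2, measured at room temperature by precipitation from a DMSO solution.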

Orexin receptor type 2 = molecular target: T3, Orexin receptor type 2 (Homo sapiens, UniProt O43614); assay: Binding affinity to human OX2R by radioligand displacement binding assay
T3 sequence (O43614 whole entry): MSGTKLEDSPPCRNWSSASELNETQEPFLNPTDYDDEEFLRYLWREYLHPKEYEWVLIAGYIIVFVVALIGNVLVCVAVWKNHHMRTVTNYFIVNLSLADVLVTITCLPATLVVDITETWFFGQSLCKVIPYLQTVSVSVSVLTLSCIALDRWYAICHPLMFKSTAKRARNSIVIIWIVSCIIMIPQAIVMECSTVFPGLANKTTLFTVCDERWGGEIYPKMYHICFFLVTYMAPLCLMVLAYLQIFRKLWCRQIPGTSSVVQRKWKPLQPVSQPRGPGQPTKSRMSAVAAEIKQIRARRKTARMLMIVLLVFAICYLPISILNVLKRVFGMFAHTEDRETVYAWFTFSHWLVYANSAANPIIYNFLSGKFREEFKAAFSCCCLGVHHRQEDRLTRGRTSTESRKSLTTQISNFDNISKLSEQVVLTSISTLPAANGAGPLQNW

CYP3A = CYP3A (Homo sapiens, UniProt P08684+P20815+P24462+Q9HB55); assay: Time dependent inhibition of CYP3A in human liver microsomes assessed as enzyme activity using midazolam as substrate at 10 uM incubated for 30 mins prior to substrate addition for 10 mins by LC-MS/MS analysis; type: ADME; set-up: scale not given: the % may be the effect or the level left; settings: probe midazolam, read-out: Activity
In short: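 Test compound at 10 μM preincubated 30 min at 37 °C with human liver microsomes (0.2 mg/mL), with or without an NADPH-generating system. Mixture then diluted 10-fold into a marker-substrate cocktail plus NADPH system and incubated 10 min at 37 °C. Midazolam served as the CYP3A probe. Metabolites measured by LC−MS/MS. Result is the residual activity with NADPH relative to without, as % of control.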

[4] = Metabolic stability in human liver microsomes assessed as residual ratio at 0.3 uM after 15 mins by LC-MS analysis; type: ADME; settings: read-out: Stability
In short: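 Human liver microsomes (0.2 mg/mL) incubated with test compound at 0.3 μM in 0.1% DMSO for 15 min at 37 °C, with and without an NADPH-generating system. Reaction stopped with acetonitrile/methanol (7:3) containing internal standard. Parent compound quantified by LC−MS. Value is the residual ratio in the presence versus absence of NADPH.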

[5] = molecular target: T4, Orexin/Hypocretin receptor type 1 (Homo sapiens, UniProt O43613); assay: Binding affinity to human OX1R by radioligand displacement binding assay
T4 sequence (O43613 whole entry): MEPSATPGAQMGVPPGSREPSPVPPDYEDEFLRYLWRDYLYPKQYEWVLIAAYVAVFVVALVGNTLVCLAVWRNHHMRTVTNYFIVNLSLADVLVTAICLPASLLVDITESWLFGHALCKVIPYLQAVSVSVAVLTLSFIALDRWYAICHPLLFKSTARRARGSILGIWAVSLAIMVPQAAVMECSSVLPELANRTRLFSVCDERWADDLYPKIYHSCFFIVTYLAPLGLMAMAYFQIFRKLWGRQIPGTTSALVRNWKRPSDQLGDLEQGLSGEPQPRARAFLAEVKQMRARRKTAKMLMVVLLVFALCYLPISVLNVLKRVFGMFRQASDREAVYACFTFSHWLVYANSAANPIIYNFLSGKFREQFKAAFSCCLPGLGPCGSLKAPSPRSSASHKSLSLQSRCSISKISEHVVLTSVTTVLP
In short: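 Ki values come from single experiments run in triplicate.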

Chain of Cytochrome P450 2C9 (P11712 whole entry): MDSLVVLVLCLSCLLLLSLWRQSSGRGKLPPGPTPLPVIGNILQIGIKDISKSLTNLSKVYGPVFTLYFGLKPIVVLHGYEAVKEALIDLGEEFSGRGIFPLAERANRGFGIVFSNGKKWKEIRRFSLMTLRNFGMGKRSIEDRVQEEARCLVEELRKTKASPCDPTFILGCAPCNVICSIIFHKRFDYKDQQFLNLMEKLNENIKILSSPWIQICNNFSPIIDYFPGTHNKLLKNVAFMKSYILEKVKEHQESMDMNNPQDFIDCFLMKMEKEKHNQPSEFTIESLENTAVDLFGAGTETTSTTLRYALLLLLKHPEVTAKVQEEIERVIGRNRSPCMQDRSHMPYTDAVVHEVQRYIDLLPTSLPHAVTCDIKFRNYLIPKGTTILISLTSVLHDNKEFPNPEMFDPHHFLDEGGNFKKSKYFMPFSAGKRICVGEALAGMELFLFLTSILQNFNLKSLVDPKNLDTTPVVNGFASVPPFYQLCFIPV
Chain of Cytochrome P450 2D6 (P10635 whole entry): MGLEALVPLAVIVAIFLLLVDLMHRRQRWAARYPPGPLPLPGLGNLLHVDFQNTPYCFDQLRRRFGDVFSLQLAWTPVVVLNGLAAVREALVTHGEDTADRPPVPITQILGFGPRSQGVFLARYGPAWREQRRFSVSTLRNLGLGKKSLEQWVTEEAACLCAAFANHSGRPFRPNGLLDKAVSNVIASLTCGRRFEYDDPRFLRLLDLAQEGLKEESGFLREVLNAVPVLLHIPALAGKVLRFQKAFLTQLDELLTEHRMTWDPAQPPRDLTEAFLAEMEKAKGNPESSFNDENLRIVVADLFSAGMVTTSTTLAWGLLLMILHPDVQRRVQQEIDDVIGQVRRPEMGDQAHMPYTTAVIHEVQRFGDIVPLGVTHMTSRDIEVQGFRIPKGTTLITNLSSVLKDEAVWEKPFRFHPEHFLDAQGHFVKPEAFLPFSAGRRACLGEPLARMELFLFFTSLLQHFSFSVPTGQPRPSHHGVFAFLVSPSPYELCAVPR
Chain of Cytochrome P450 2C19 (P33261 whole entry): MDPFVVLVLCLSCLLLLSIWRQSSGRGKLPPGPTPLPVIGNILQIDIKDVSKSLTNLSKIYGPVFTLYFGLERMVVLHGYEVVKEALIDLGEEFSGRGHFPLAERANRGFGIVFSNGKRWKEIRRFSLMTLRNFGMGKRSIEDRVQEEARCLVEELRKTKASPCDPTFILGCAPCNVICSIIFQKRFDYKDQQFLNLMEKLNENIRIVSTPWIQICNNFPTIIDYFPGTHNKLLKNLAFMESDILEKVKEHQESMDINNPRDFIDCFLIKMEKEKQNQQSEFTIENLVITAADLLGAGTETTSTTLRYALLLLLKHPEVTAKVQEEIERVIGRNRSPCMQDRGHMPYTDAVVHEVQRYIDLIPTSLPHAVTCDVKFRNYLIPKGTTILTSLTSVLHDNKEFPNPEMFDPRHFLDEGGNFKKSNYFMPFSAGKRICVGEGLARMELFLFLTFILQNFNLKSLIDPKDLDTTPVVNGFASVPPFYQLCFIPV

Question: With COc1ccc(OC[C@@]2(c3ccccc3)C[C@H]2C(=O)Nc2ccc(C#N)cn2)cc1OC as the molecule, how does the pIC50 (Cytochrome P450 2C19) read?
Answer: 5.07

Question: What about the pIC50 (Cytochrome P450 2D6) of the same molecule?
Answer: < 5.00

Question: What about the pIC50 (Cytochrome P450 2C9) of the same molecule?
Answer: < 5.00

Question: What about the solubility kinetic [1] of the same molecule?
Answer: 15 µM (≈ 6.44 µg/mL)

Question: And the pIC50 (Cytochrome P450 2C8)?
Answer: 5.10

Question: And the Ratio [2]?
Answer: 1

Question: And the pIC50 (Cytochrome P450 1A2)?
Answer: < 5.00

Question: What about the solubility kinetic [3] of the same molecule?
Answer: 25 µM (≈ 10.7 µg/mL)

Question: What about the pKi (Orexin receptor type 2) of the same molecule?
Answer: 8.30

Question: And the activity at 10 min, 10 µM (CYP3A)?
Answer: 49%

Question: And the remaining at 0.25 h, 0.3 µM [4]?
Answer: 80%

Question: What about the pKi [5] of the same molecule?
Answer: 6.97

Reference: ChEMBL document CHEMBL3585325, “Discovery of (1R,2S)-2-{[(2,4-Dimethylpyrimidin-5-yl)oxy]methyl}-2-(3-fluorophenyl)-N-(5-fluoropyridin-2-yl)cyclopropanecarboxamide (E2006): A Potent and Efficacious Oral Orexin Receptor Antagonist” (J Med Chem, 2015)
